Assay outcomes (PubChem BioAssay)
T cruzi repl = inhibitors of intracellular T. cruzi growth, primary screen, luminescence, NIH3T3 host cells; 1.4% of 300,000 active; inhibition, % (concentration not given with the values); AID 1885, 2009; T. cruzi beta-gal in NIH3T3, 90 h;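 active = mean inhibition across valid replicates above about 55%, limit read from the data; inconclusive = mean below that limit but half or more replicates reach it; inactive = mean below it, under half of replicates reach it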;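 note: signal also drops with host cell toxicity which is not excluded here; 0% = plate median of DMSO wells and 100% = zero luminescence signal; higher percent means less beta-gal luminescence so fewer parasites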
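Incubation – ≥90 h infection period, 3 h prior cell attachment · System – NIH/3T3 fibroblasts plus reporter T. cruzi · Doses – compound pinned at 50 nL/well, DMSO · Read-out basis – percent inhibition of parasite-derived β-gal signal · Signal – luminescent β-galactosidase signal after 60 min lysis · Also added – 5000 T. cruzi trypomastigotes/well · Medium – Low-serum DMEM with 2% FBS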
Mdm2-MdmX inh = inhibitors of human Mdm2-MdmX association, primary screen, cell-based, luminescence, split luciferase, SaOS-2, uHTS; Protein Mdm4 (Homo sapiens) + E3 ubiquitin-protein ligase Mdm2 (Homo sapiens), …; SaOS-2 split-luciferase Mdm2/MdmX complementation; inhibition, % at 8 µM; 3% of 330,000 active; AID 485346, 2010;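 active = inhibition of at least 50% at 8 µM in the primary screen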
Target sequence (O15151 whole entry, looked up): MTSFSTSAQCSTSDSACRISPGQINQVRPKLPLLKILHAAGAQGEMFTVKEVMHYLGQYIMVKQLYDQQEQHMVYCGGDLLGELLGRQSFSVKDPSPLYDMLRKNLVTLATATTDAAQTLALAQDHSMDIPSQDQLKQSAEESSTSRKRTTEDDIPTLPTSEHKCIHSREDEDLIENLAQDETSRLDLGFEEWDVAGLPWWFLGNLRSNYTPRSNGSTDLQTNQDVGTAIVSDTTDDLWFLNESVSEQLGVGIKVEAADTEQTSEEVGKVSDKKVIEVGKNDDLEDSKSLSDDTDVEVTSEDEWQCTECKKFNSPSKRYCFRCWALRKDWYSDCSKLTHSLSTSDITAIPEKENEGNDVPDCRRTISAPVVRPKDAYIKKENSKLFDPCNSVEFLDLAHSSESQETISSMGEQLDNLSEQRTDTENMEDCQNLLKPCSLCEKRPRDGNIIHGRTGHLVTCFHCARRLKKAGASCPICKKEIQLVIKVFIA
Target sequence (Q00987 whole entry, looked up): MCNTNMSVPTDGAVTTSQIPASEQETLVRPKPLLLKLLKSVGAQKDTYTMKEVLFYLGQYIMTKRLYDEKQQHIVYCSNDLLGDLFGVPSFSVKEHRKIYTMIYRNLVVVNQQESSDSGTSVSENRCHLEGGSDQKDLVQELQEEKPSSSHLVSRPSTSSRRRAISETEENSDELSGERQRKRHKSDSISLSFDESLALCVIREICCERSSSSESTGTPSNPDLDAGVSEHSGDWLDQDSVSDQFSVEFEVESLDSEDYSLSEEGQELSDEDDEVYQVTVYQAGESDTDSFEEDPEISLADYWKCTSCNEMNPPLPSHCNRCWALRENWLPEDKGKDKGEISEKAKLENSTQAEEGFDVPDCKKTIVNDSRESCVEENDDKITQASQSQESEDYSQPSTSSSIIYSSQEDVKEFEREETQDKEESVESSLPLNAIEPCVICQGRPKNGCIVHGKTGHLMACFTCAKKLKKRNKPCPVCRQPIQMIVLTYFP
Calb FLC = C. albicans growth inhibition with fluconazole, primary screen, CaCi-2 strain, Alamar Blue fluorescence; growth inhibition, % (concentration not given with the values); C. albicans CaCi-2 + fluconazole, 48 h; 0.57% of 300,000 active;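 active = growth inhibition above about 58% in most replicates, limit read from the data, passing the limit was not always enough; inconclusive = exactly half the replicates above a set limit; inactive = most replicates below a set limit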;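 note: all wells also contain fluconazole at 8 µg/ml as a sub-toxic cotreatment; 0% = median of DMSO wells and 100% = median of geldanamycin control wells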
NLRP3 yeast inh = NALP3 inflammasome inhibitors in reconstituted yeast, primary screen, luminescence, uHTS; AID 2825, 2010; Yeast reconstituted NLRP3/ASC/caspase-1, beta-gal luminescence, 24 h; inhibition, % at 10 µM; 0.39% of 330,000 active;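 active = inhibition of 50% or more; inactive = inhibition below 50%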;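 note: plate controls were induced DMSO wells for no effect and uninduced yeast grown without galactose for full effect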
Beta apoptosis = inhibitors of cytokine-induced beta cell apoptosis, primary screen, luminescence; INS-1E cytokine-induced death, ATP luminescence, 48 h; percent of positive-control rescue, neutral wells zero; protection from apoptosis, % (concentration not given with the values); 0.8% of 300,000 active; AID 435005, 2010;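 active = Every replicate reaches about 75%, or at least half do and their mean reaches it too, limit read from the data; inconclusive = At least half of replicates reach the limit but their mean does not; inactive = Under half of replicates reach the limit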;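 note: 0% = cytokine-treated negative control wells and 100% = positive control rescue; higher means more ATP so stronger rescue from cytokine killing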
CSC inhib = cancer stem cell viability inhibitors, primary screen, luminescence. cancer stem cell-like cells viability. inhibition, % at 7.5 µM. 1.1% of 300,000 active; in the data active = inhibition above about 75%; inconclusive = no clear call, values can overlap the other calls; tested in HMLE shEcad cells
* hit, by the source's call; ? = inconclusive; · = not tested or not shown. In the library only some 5.3% were active in any assay of this set; here they are far more common.

SMILES	T cruzi repl	Mdm2-MdmX inh	Calb FLC	NLRP3 yeast inh	Beta apoptosis	CSC inhib
CC(C)C(Nc1ncnc2c1oc1ccccc12)C(=O)O (stereo not given)	76.9*	-6.6	17.3	4.0	-0.3	4.3
Nc1c(-c2ccccc2)cnn1-c1ccccc1	-15.6	-31.3	-8.2	15.2	2.4	0.4
O=C1NC(=O)/C(=C/c2cccc3ccccc23)S1	-1.4	-0.9	106.6*	43.7	·	18.4
CCOc1ccc(-c2cn[nH]c2N)cc1	9.2	-13.5	3.3	-0.9	-4.0	-8.2
CC(C)CCN1CCN(C2CCN(c3ccc4c(c3)OCO4)CC2)CC1CCO (stereo not given)	66.2*	-29.3	-37.0	9.0	-0.6	50.2
COc1cccc(C(=O)Nc2ccc(C3CC3(Cl)Cl)cc2)c1 (stereo not given)	30.3	-151.7	-7.2	8.9	-7.6	91.0*
CCOc1ccc(/C=C/C(=O)c2cc(Br)ccc(=O)c2O)cc1	·	·	·	·	1.5	46.0
O=C1NC(=S)/C(=C\c2ccc(-c3ccccc3Cl)o2)S1	-0.8	·	-7.2	·	-1.1	118.1*
OC(CNC1CCCCC1)COCCOc1ccc(Br)cc1 (stereo not given)	35.8	30.3	2.6	18.6	106.3*	58.5
CCn1c(=O)c([N+](=O)[O-])c(N2CCN(Cc3ccc4c(c3)OCO4)CC2)c2ccccc21	33.3	16.4	-11.5	28.8	128.5*	-4.3
CCOC(=O)c1nn(-c2ccc(F)cc2)cc1O	-5.3	13.0	9.3	1.1	-1.6	2.8
N#C/C(=C\Nc1ccc2cn[nH]c2c1)c1nc(-c2ccccc2)cs1	44.8	·	-8.8	·	·	·
COC(=O)c1ccc(-c2sc3nc(N4CCOCC4)c4c(c3c2N)CCCC4)o1	66.6*	-6.6	-1.9	10.9	6.2	28.4
CC(=O)C(Cc1ccccc1)NC(=O)CCl (stereo not given)	-5.9	39.1	?	3.5	5.2	·
O=C(Nc1cc2c3c(c1)C1CCCC1CN3CC1CCCC21)c1ccccc1 (stereo not given)	60.4*	13.5	88.8*	24.9	40.0	-14.3
Cc1ccc2nc(NCC(=O)O)nc(-c3ccccc3)c2c1	23.6	11.0	13.9	10.0	2.8	6.0
Cc1nc2ccc(NC(=O)c3cc(S(=O)(=O)N(C)c4ccccc4)ccc3Cl)cc2s1	-23.7	·	-2.3	·	79.7*	5.1
CCOC(=O)c1cc(-c2ccc(C#N)cc2)nc2c1c(C)nn2CCC#N	11.7	11.6	4.8	8.9	8.4	12.2
COc1ccc(S(=O)(=O)n2nc(OC(=O)c3ccc(C)cc3)cc2N)cc1	18.0	24.2	5.9	0.7	-2.0	-8.2
COC(=O)c1sc2nc(N3CCCCC3)c3c(c2c1N)CCCC3	16.0	6.9	7.0	18.5	6.1	84.5*
Cc1cccc(NC(=O)CSCC(=O)Nc2cc(Cl)ccc2N2CCN(C)CC2)c1	58.8*	37.8	-6.5	13.6	-3.5	-2.9
O=C(N/N=C/C=C/c1ccccc1)c1cccs1	-9.9	-12.8	-6.0	23.2	·	-3.0
O=C1c2cccc3cccc(c23)C(=O)N1CCN1CCN(CC(O)COCc2ccc(Cl)cc2)CC1 (stereo not given)	12.0	12.9	-25.7	10.4	-1.0	82.1*
C[N+]1(CC(=O)OC2CCCCCCCCCCC2)CCCC1	16.5	9.8	99.3*	21.5	4.5	66.9
CCN(CC)S(=O)(=O)c1ccc(-c2nnco2)cc1	3.6	10.3	-4.4	-5.6	-1.8	-0.5
SMILES	T cruzi repl	Mdm2-MdmX inh	Calb FLC	NLRP3 yeast inh	Beta apoptosis	CSC inhib
Cc1cc(C)n2cc(COc3ccc4ccccc4c3)nc2n1	6.1	-217.6	0.8	20.6	-1.4	-1.2
O=C(O)COc1ccc(/C=N/NC(=O)c2cn(-c3ccccc3)nc2-c2ccccc2)cc1	-14.0	-10.3	4.8	10.4	-1.2	26.8
O=C(CSc1ncnc2sccc12)Nc1ccccc1	-5.4	-4.9	-4.5	30.0	-12.6	-2.0
O=C(Cn1nnc(-c2ccccc2F)n1)Nc1cccc2ncccc12	4.7	34.3	-3.5	9.1	1.3	-18.2
CCCN(Cc1ccco1)S(=O)(=O)c1ccc(OC)c(OC)c1	-0.8	2.4	11.9	-9.1	-6.8	-6.3
CCN(CC)CCN(C(=O)c1ccc(S(=O)(=O)N2CCCCC2)cc1)c1nc2cc3c(cc2s1)OCO3	62.8*	15.4	23.5	16.0	-2.9	-10.8
CCOc1ccc2[nH]c3nc(SCC(=O)NCC4CCCO4)nnc3c2c1 (stereo not given)	0.6	-15.6	-2.2	10.7	3.2	-8.0
CC(C)CN(C(=O)COC(=O)CNC(=O)c1ccccc1F)C1CCS(=O)(=O)C1 (stereo not given)	5.9	-13.7	107.4*	9.2	-1.8	·
CS(=O)(=O)Nc1cccc2cccnc12	·	31.3	·	10.4	3.6	-10.1
CCOC(=O)C1CCCN(S(=O)(=O)c2cc(Br)cc3c2N(C(C)=O)CC3)C1 (stereo not given)	9.8	17.9	0.8	21.0	-1.1	·
CCCCC(=O)NC(=S)Nc1cccc(NC(=O)c2ccco2)c1	-3.7	44.1	89.0*	12.4	-3.0	-3.0
CC1=C(CC(=O)c2ccc(Cl)cc2)C(=O)c2ccccc2C1=O	-13.3	-3.4	17.8	21.1	98.9*	41.2
Cc1ccc(S(=O)(=O)CCC(=O)c2cccc([N+](=O)[O-])c2)cc1	58.0*	-0.5	3.4	-3.7	-15.0	12.9
Cc1cccc2cc(CNCC3CCCO3)c(Cl)nc12 (stereo not given)	-9.8	-9.0	98.8*	14.8	-0.6	-14.5
COc1cnc(-c2ccccn2)nc1Sc1ccccc1Cl	60.4*	39.1	81.2*	21.2	86.1*	4.2
CC(=O)Nc1ccc(S(=O)(=O)N(C)C2CCN(C)CC2)cc1	10.2	15.4	3.1	16.2	-1.6	-10.2
O=[N+]([O-])c1ccc(Cl)c(/C=N/n2c(COc3ccccc3)n[nH]c2=S)c1	-22.8	26.1	?	9.2	4.8	60.2
CCCCCCCCCCC[C@@H](C[C@@H]1OC(=O)[C@H]1CCCCCC)OC(=O)[C@H](CC(C)C)NC=O	5.1	29.7	·	11.2	3.8	102.4*
COc1ccc(/C=N/NC(=O)c2[nH]c3ccc(Br)cc3c2-c2ccccc2)c(C(=O)O)c1OC	-13.5	-10.1	13.5	5.2	0.8	41.3
